Values after ≈ are worked out from the molar mass of the structure shown. Active and inactive are the calls of the source. The calls are words filed in the database; no cut-off is given here. Bounds are passed on as bounds.

The test system of test [1] is Human immunodeficiency virus 1. Briefly: Antiviral activity against HIV 3B infected human H9 cells assessed as inhibition of p24 antigen release. Format: functional. To be noted: Human immunodeficiency virus 1, 3B, read-out: ED50 (the source's name). An outline of the steps:
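H9 lymphocytes (3.5×10^6 cells/ml) exposed to HIV-1 HTLV-IIIB at 0.01-0.1 TCID50/cell for 1 h at 37°, then washed and resuspended at 4×10^5 cells/ml. Mixed with an equal volume of compound diluted in medium and cultured 3 days at 37°. Virus released into the medium measured by p24 antigen capture. EC50 read graphically from a plot of % inhibition versus concentration.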

The next test deals with H9. Put plainly: Cytotoxicity against human H9 cells. Format: cell-based. The method in brief: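 Uninfected H9 lymphocytes were handled in parallel with the infected cultures: 1 h mock exposure at 37°, washing, resuspension at 4×10^5 cells/ml, and 3 days at 37° with an equal volume of compound diluted in medium. Cell density was counted with a Coulter counter. IC50 was read graphically from a plot of % inhibition versus concentration.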

Test [2] addresses T1, Human immunodeficiency virus type 1 reverse transcriptase (Human immunodeficiency virus 1, UniProt Q72547). Put plainly: Inhibition of HIV1 recombinant reverse transcriptase expressed in Escherichia coli using poly(dC)-oligo(dG) template.
Test [3] concerns the target Human immunodeficiency virus type 1 reverse transcriptase (Human immunodeficiency virus 1) (UniProt Q72547). Briefly: Inhibition of HIV1 recombinant reverse transcriptase expressed in Escherichia coli using poly(rU)-oligo(dA) template at 100 ug/ml.
Test [4] has the same target. Briefly: Inhibition of HIV1 recombinant reverse transcriptase expressed in Escherichia coli using poly(rG)-oligo(dC) template at 100 ug/ml.
Test [5] has the same target. Briefly: Inhibition of DNA polymerase activity of HIV1 recombinant reverse transcriptase. The method in brief:
(§1)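 Reverse transcriptase purified from E. coli expressing it: HIV-1 from JM109 carrying pKRT2, HIV-2 from a strain bearing pASRT2. HIV-2 enzyme was run with poly(rC)·oligo(dG). EC50 values were reported.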

Test [6] shares this target. Briefly: Inhibition of RNAse activity of HIV1 recombinant reverse transcriptase using poly(dT).[3H]poly(rA) template at 100 ug/ml. An outline of the steps: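 The RNase H activity of purified HIV-1 reverse transcriptase, expressed in E. coli JM109/pKRT2, was assayed with poly(dT)·[3H]poly(rA) as substrate. Compound was tested at 100 µg/ml.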
Test [7] is described as follows: Inhibition of HIV2 reverse transcriptase using poly(rC)-oligo(dG) template. Set-up: species or system Human immunodeficiency virus 2. The method in brief: as §1
Test [8] has as its target T1, Human immunodeficiency virus type 1 reverse transcriptase. Briefly: Inhibition of HIV1 recombinant reverse transcriptase expressed in Escherichia coli using poly(rA)-oligo(dT) template.
Test [9] shares this target. Briefly: Inhibition of HIV1 recombinant reverse transcriptase expressed in Escherichia coli using poly(rC)-oligo(dG) template.
The target is the same in test [10]. Put plainly: Inhibition of HIV1 recombinant reverse transcriptase expressed in Escherichia coli using poly(rU)-oligo(dA) template.
The target is the same in test [11]. Put plainly: Inhibition of HIV1 recombinant reverse transcriptase expressed in Escherichia coli using poly(rG)-oligo(dC) template.

For the compound `C[C@H]1C(=O)CC[C@@H]2[C@]1(C)CC[C@H]1[C@@]2(C)CC[C@@]2(C)[C@@H]3C[C@@](C)(C(=O)O)CC[C@]3(C)CC[C@]12C`, the EC50 in [1] is 59 µM. The compound further had an IC50 in the test with H9 of 44 µM.
The corresponding values for `C[C@@H]1[C@@]23CC[C@H]4[C@@](C)(CC[C@@]5(C)[C@@H]6C[C@](C)(C(=O)O)CC[C@]6(C)CC[C@]45C)[C@@H]2C[C@@H](O)[C@@]1(O)OC3` are 103 µM and 64 µM.
For `C[C@H]1C(=O)CC[C@@H]2[C@]1(C)CC[C@H]1[C@@]2(C)CC[C@@]2(C)[C@@H]3CC(C)(C)CC[C@]3(C)[C@H](O)C[C@]12C`, in test [1], the EC50 came out at 2 µM. Moreover, in the test on H9, the IC50 amounted to 8 µM.
In the case of `C[C@H]1C(=O)CC[C@H]2[C@]3(C)CC[C@@]4(C)[C@@H]5CC(C)(C)C(=O)C[C@]5(C)C(=O)C[C@]4(C)[C@H]3C[C@@H](O)[C@]12C`, in test [1], the EC50 was greater than 106 µM. In the test on H9, this compound had an IC50 of 106 µM.
Turning to `C[C@H]1C(=O)CC[C@@H]2[C@]1(C)CC[C@H]1[C@@]2(C)CC[C@@]2(C)[C@@H]3C[C@](C)(CO)CC[C@]3(CO)CC[C@]12C`, in test [1], the EC50 was 11 µM. The same compound had an IC50 in the test on H9 of 15 µM.
On to `C[C@H]1C(=O)CC[C@@H]2[C@]1(C)CC[C@H]1[C@@]2(C)CC[C@@]2(C)[C@@H]3CC(C)(C)CC[C@]3(C(=O)O)CC[C@]12C`, for which the EC50 in [1] was 15 µM. The IC50 in the test on H9 came to 22 µM.
Turning to `C[C@H]1C(=O)CC[C@@H]2[C@]1(C)CC[C@H]1[C@@]2(C)CC[C@@]2(C)[C@@H]3CC(C)(C)CC[C@]3(OO)CC[C@]12C`, the EC50 in test [1] amounted to 38 µM. Also, the IC50 in the test with H9 turned out to be 38 µM.
Consider `C[C@H]1C(=O)CC[C@@H]2[C@]1(C)CC[C@H]1[C@@]2(C)CC[C@@]2(C)[C@@H]3C[C@@](C)(CO)CC[C@]3(CO)CC[C@]12C`, for which the EC50 in test [1] was determined as 13 µM. For the same compound, in the test on H9, the IC50 came out at 20 µM.
On to `C[C@H]1C(=O)CC[C@@H]2[C@]1(C)CC[C@H]1[C@@]2(C)CC[C@@]2(C)[C@@H]3CC(C)(C)CC[C@]3(CO)CC[C@]12C` [CANOPHYLLOL], for which, in test [1], the EC50 was found to be 4 µM. Also, the IC50 in the test on H9 was determined as 18 µM.
Regarding `C[C@H]1C(=O)CC[C@@H]2[C@]1(C)CC[C@H]1[C@@]2(C)CC[C@@]2(C)[C@@H]3C[C@](C)(C(=O)O)CC[C@]3(C)CC[C@]12C` [MAYTENOIC ACID], the EC50 in test [1] amounted to 66 µM. Also, the IC50 in the test with H9 came out at 44 µM.
As to `C[C@@H]1[C@@]23CC[C@H]4[C@@](C)(CC[C@@]5(C)[C@@H]6C[C@](C)(C(=O)O)CC[C@]6(C)CC[C@]45C)[C@@H]2CC[C@@]1(O)OC3` [SALASPERMIC ACID], the EC50 in test [2] was 159 µM; in [7] it was 100 µg/mL (≈ 212 µM); in test [1], 10 µM; in [8], 33.8 µM; in test [9], 31.7 µM; in test [10], greater than 212 µM. Also, the EC50 in test [11] is greater than 212 µM. For the same compound, the inhibition turned out to be 37% in test [3] and 4% in test [4]. Also, in test [5], the result was Active. Besides, the outcome in test [6] was inactive. In the test on H9, this compound showed an IC50 of 53 µM.

Source of the values: ChEMBL document CHEMBL1159012, “Anti-aids agents, 6. Salaspermic acid, an anti-HIV principle from Tripterygium wilfordii, and the structure-activity correlation with its related compounds” (J Nat Prod, 1992).
